Data set [1] has as its system HepG2. Kind of data set: Viability of human HepG2 cells at 200 uM. The data set is classed as functional. In short, it runs like this:
(§1)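 Cells plated at 5 × 10⁴/well 24 h ahead and rinsed with PBS. CDP/pGL3-CV polyplexes (1 µg DNA, charge ratio 5 +/-) applied in Opti-MEM with compound for 4 h at 37 °C, 5% CO₂, then medium replaced. After another 44 h, lysates assayed for luciferase in duplicate, expressed as RLU/mg protein. Viability taken as total lysate protein by modified Lowry (DC) assay, normalized to cells transfected with naked DNA.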

Data set [2] relates to HeLa. Kind of data set: Viability of human HeLa cells at 200 uM. In kind it is functional. The essentials: as §1
Data set [3] deals with HepG2. Nature of the data set: Uptake in human HepG2 cells at 100 uM after 30 mins. In kind it is ADME, cell-based. The following applies: hepg2, 0.5 h. In short, it runs like this:
(§2)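 HepG2 cells (2 × 10⁶) incubated at 37 °C in Opti-MEM (pH 7.4) with 100 µM compound, with or without CDP/pDNA (20 nmol/3 pmol). At set times, washed with cold PBS with and then without compound, lysed, and diluted in 0.1 N NaOH. Fluorescence read at ex 360/em 465 nm, converted by standard curve, and cellular concentration calculated assuming a cell volume of 3 × 10⁻⁶ µL.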

For data set [4], the system named is HepG2. Nature of the data set: Uptake in human HepG2 cells after 4 hrs in presence of CDP/plasmid pGL3-CV polyplexes. In kind it is ADME, cell-based. The following applies: hepg2, 4 h. In short, it runs like this:
as §2

In data set [5] the test system is Nucleic Acid. Nature of the data set: Binding affinity to plasmid pGL3-CV assessed as retardation of movement in gel at 10 mM. The data set is classed as nucleic-acid assay. In short, it runs like this: (§3)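 pGL3-CV plasmid mixed with compound across 0.1-10 mM, each solution held ~10 min, then loading buffer and Borax buffer (0.025 M, pH 8.4) added. Run on 0.5% agarose gel containing ethidium bromide in TAE (40 mM Tris-acetate, 1 mM EDTA). Mobility compared with untreated plasmid.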

Data set [6] concerns Nucleic Acid. Kind of data set: Displacement of plasmid pGL3-CV from CDP/plasmid pGL3-CV polyplexes at 500 uM. The data set is classed as nucleic-acid assay. In short, it runs like this:
(§4)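 pGL3-CV (2 µg, 0.6 pmol) complexed with CDP (24 µg, 4 nmol), diluted in PBS and held 30 min at 25 °C. Mixed with compound for a further 30 min at 25 °C, then passed through a 100 nm membrane presoaked with matching compound concentration. Free DNA in filtrate measured by DAPI fluorescence (ex 350/em 465 nm). % released = (If−I0)/(It−I0)×100.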

For data set [7], the system named is Nucleic Acid. Kind of data set: Displacement of plasmid pGL3-CV from CDP/plasmid pGL3-CV polyplexes at 20 mM. In kind it is nucleic-acid assay. In short, it runs like this: as §4
In data set [8] the test system is Nucleic Acid. Nature of the data set: Exclusion of picogreen dye from plasmid pGL3-CV at 0.5 mM. The data set is classed as nucleic-acid assay. In short, it runs like this:
(§5)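 CDP/pGL3-CV polyplexes diluted 2.5× in water, then mixed 1:1 with compound at twice the final concentration. Incubated 5 min at room temperature, then combined with an equal volume of PicoGreen diluted 200× in 10 mM HEPES. Fluorescence read at ex 488/em 535 nm; exclusion taken as loss of dye fluorescence.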

Data set [9] has as its system Nucleic Acid. Nature of the data set: Exclusion of picogreen dye from plasmid pGL3-CV at 1 mM. The data set is classed as nucleic-acid assay. In short, it runs like this: as §5
In data set [10] the test system is Nucleic Acid. Kind of data set: Exclusion of picogreen dye from plasmid pGL3-CV at 4 mM. In kind it is nucleic-acid assay. In short, it runs like this: as §5
In data set [11] the test system is HepG2. Nature of the data set: Transfection of CDP/plasmid pGL3-CV in HepG2 cells at 200 uM after 48 hrs by luciferase assay. The data set is classed as functional, Homo sapiens. In short, it runs like this:
as §1

Data set [12] concerns HeLa. Nature of the data set: Transfection of CDP/plasmid pGL3-CV in HeLa cells at 200 uM after 48 hrs by luciferase assay. The data set is classed as functional, Homo sapiens. In short, it runs like this:
as §1

Data set [13] relates to Nucleic Acid. Kind of data set: Transcription of plasmid pGL3-CV upto 2.5 mM relative to control. In kind it is nucleic-acid assay.
Data set [14] deals with HepG2. Kind of data set: Viability of human HepG2 cells at 150 uM. The data set is classed as functional. In short, it runs like this: as §1
The subject of data set [15] is HepG2. Nature of the data set: Transfection of CDP/plasmid pGL3-CV in HepG2 cells at 150 uM after 48 hrs by luciferase assay. In kind it is functional, Homo sapiens. The essentials: as §1
Data set [16] deals with Nucleic Acid. Nature of the data set: Displacement of plasmid pGL3-CV from CDP/plasmid pGL3-CV polyplexes at 2.5 mM. In kind it is nucleic-acid assay. The essentials:
as §4

Data set [17] has as its system Nucleic Acid. Nature of the data set: Displacement of plasmid pGL3-CV from CDP/plasmid pGL3-CV polyplexes at 5 to 20 mM. The data set is classed as nucleic-acid assay. The essentials:
as §4

The subject of data set [18] is HepG2. Kind of data set: Uptake of CDP/plasmid pGL3-CV polyplexes in HepG2 cells after 30 mins. The following applies: human, hepg2, 0.5 h. The data set is classed as ADME, cell-based.
Data set [19] relates to HepG2. Nature of the data set: Uptake of CDP/plasmid pGL3-CV polyplexes in HepG2 cells after 2 hrs. In kind it is ADME, cell-based. The following applies: human, hepg2, 2 h.
Data set [20] relates to HepG2. Nature of the data set: Viability of human HepG2 cells at 100 uM. In kind it is functional. In short, it runs like this:
as §1

In data set [21] the test system is HepG2. Nature of the data set: Transfection of CDP/plasmid pGL3-CV in HepG2 cells at 100 uM after 48 hrs by luciferase assay. In kind it is functional, Homo sapiens. In short, it runs like this:
as §1

Data set [22] concerns HepG2. Kind of data set: Viability of human HepG2 cells at 20 uM. The data set is classed as functional. In short, it runs like this: as §1
Data set [23] deals with HepG2. Kind of data set: Transfection of CDP/plasmid pGL3-CV in HepG2 cells at 20 uM after 48 hrs by luciferase assay. In kind it is functional, Homo sapiens. In short, it runs like this:
as §1

The test system of data set [24] is HepG2. Kind of data set: Uptake in human HepG2 cells at 100 uM after 4 hrs. The following applies: hepg2, 4 h. In kind it is ADME, cell-based. The essentials: as §2
Data set [25] has as its system Nucleic Acid. Nature of the data set: Binding affinity to plasmid pGL3-CV assessed as retardation of movement in gel at 1 mM. The data set is classed as nucleic-acid assay. The essentials:
as §3

Data set [26] deals with Nucleic Acid. Nature of the data set: Binding affinity to plasmid pGL3-CV assessed as retardation of movement in gel at 100 uM. The data set is classed as nucleic-acid assay. The essentials:
as §3

Structures are written as SMILES. The source made the active and inactive calls. The calls are words filed in the database; no cut-off is given here.

As for `CCN(CC)CCCC(C)Nc1ccnc2cc(C(F)(F)F)ccc12` (configuration not stated), the Activity with HepG2 [1] is 61%; with HeLa [2] it was 83%; with Nucleic Acid [6], 40%; in the data set with Nucleic Acid [7], 70%; in the data set with Nucleic Acid [8] it was 30%; in the data set with Nucleic Acid [9] it was 30%. Also, the Activity in the data set on Nucleic Acid [10] was 100%; in the data set on HepG2 [11] it was 170000000 RLU/mg; in the data set with HeLa [12], 6700000 RLU/mg; in the data set on Nucleic Acid [13] it was 75%. Moreover, the Drug uptake with HepG2 [3] is reported as 11 mM; in the data set with HepG2 [4] it was 13 mM. Further, the result in the data set with Nucleic Acid [5] was Active.
Take `NCCN(CCN)CCNc1ccnc2cc(Cl)ccc12`: the Activity was 83% with HepG2 [14], 25000000 RLU/mg in the data set on HepG2 [15] and 75% in the data set with Nucleic Acid [13].
On to `CCN(CC)CCCC(C)Nc1ccnc2ccccc12` (configuration not stated), for which the Activity with HepG2 [1] is 100%; in the data set on Nucleic Acid [16] it was less than 3%; with Nucleic Acid [17], 10%; with HepG2 [11], 2700000 RLU/mg; in the data set on Nucleic Acid [13], 75%; in the data set on HepG2 [18], 18.8%. Moreover, the Activity with HepG2 [19] was found to be 75.5%. In addition, the Drug uptake with HepG2 [4] was determined as 2 mM.
Turning to `NCCCN1CCN(CCCNc2ccnc3cc(Cl)ccc23)CC1`, the Activity turned out to be 74% in the data set on HepG2 [20], 20000000 RLU/mg with HepG2 [21] and 75% in the data set with Nucleic Acid [13].
Regarding `CN(C)CCNc1ccnc2cc(Cl)ccc12`, the Activity with HepG2 [14] came out at 64%; with HepG2 [15], 25000000 RLU/mg; with Nucleic Acid [13], 75%.
For the compound `CCN(CC)CCCC(C)Nc1c2ccc(Cl)cc2nc2ccc(OC)cc12` (configuration not stated) [QUINACRINE], the Activity in the data set with HepG2 [22] stood at 57%; in the data set with HepG2 [23], 25000000 RLU/mg.
On to `CCN(CC)CCOc1ccnc2cc(Cl)ccc12`, for which the Activity in the data set with HeLa [2] is 92%; with Nucleic Acid [8], 17%; with Nucleic Acid [9] it was 17%; in the data set with HeLa [12] it was 230000 RLU/mg; in the data set on Nucleic Acid [13] it was 75%.
Regarding `CC(Nc1ccnc2cc(Cl)ccc12)C(=O)O` (configuration not stated), the Activity stood at 84% in the data set with HepG2 [14], 4300000 RLU/mg in the data set with HepG2 [15] and 75% in the data set with Nucleic Acid [13].
The like results for `CC(C)CCCC(C)Nc1ccnc2cc(Cl)ccc12` (configuration not stated) were, in that order, 89%, 4700000 RLU/mg and 75%.
For `CCN(CC)CCCC(C)Nc1ccncc1` (configuration not stated), the Activity is listed as 85% in the data set on HepG2 [1]; 101% in the data set on HeLa [2]; 6400000 RLU/mg with HepG2 [11]; 82000 RLU/mg in the data set with HeLa [12]; 12.8% in the data set with HepG2 [18]; 76.2% in the data set with HepG2 [19].
For `CCN(CC)CCCC(C)Nc1ccnc2cc(Cl)ccc12` (configuration not stated) [CHLOROQUINE], the Activity in the data set with HepG2 [1] amounted to 60%; in the data set on HeLa [2], 82%; in the data set on Nucleic Acid [6] it was 10%; in the data set on Nucleic Acid [7] it was 50%; in the data set on Nucleic Acid [8], 23%; in the data set on Nucleic Acid [9], 23%. Moreover, the Activity in the data set on HepG2 [11] was 16000000 RLU/mg; in the data set on HeLa [12], 4300000 RLU/mg; with Nucleic Acid [13] it was 75%; with HepG2 [18], 11.9%; in the data set with HepG2 [19] it was 67.7%. The Drug uptake turned out to be 12 mM with HepG2 [24] and 13 mM in the data set on HepG2 [4]. Also, the result in the data set on Nucleic Acid [25] and with Nucleic Acid [26] was inactive.
On to `CC(C)NCCNCCNc1ccnc2cc(Cl)ccc12`, for which the Activity amounted to 74% in the data set with HepG2 [1], 22000000 RLU/mg with HepG2 [11] and 75% in the data set with Nucleic Acid [13].

Source of the values: ChEMBL document CHEMBL1137336, “Structure-function correlation of chloroquine and analogues as transgene expression enhancers in nonviral gene delivery” (J Med Chem, 2006).
